In ChEMBL document CHEMBL1165950, “Design and synthesis of new potent anticancer pyrazoles with high FLT3 kinase inhibitory selectivity” (Bioorg Med Chem, 2010):

Columns and labels:
Type in all cases: functional
UO-31 [1] = test: Cytotoxicity against human UO31 cells assessed as cell growth at 0.01 uM after 48 hrs by sulforhodamine B assay; details: UO-31, 48 h, read-out: Activity
SN12C [2] = test: Cytotoxicity against human SN12C cells assessed as cell growth at 10 uM; details: read-out: Activity
Procedure, shortened: (§1)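 NCI-60 screen: cells grown in RPMI 1640 with 5% FBS and 2 mM L-glutamine, plated at 5000–40,000 cells/well according to doubling time, and preincubated 24 h at 37 °C, 5% CO2. The single 10 µM dose (DMSO stock) was added, then incubated 48 h. Cells were TCA-fixed and stained with 0.4% SRB, read at 515 nm, and growth % calculated against time-zero and control plates.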

SN12C [3] = test: Cytotoxicity against human SN12C cells assessed as cell growth at 1 uM after 48 hrs by sulforhodamine B assay; details: read-out: Activity
NCI-H522 = test: Cytotoxicity against human NCI-H522 cells assessed as cell growth at 100 nM after 48 hrs by sulforhodamine B assay; details: NCI-H522, 48 h, read-out: Activity
SK-MEL-2 [4] = test: Cytotoxicity against human SK-MEL-2 cells assessed as cell growth at 0.01 uM after 48 hrs by sulforhodamine B assay; details: SK-MEL-2, 48 h, read-out: Activity
NCI-H23 = test: Cytotoxicity against human NCI-H23 cells assessed as cell growth at 10 uM after 48 hrs by sulforhodamine B assay; details: NCI-H23, 48 h, read-out: Activity
UACC-62 = test: Cytotoxicity against human UACC62 cells assessed as cell growth at 0.01 uM after 48 hrs by sulforhodamine B assay; details: UACC-62, 48 h, read-out: Activity
SK-MEL-28 = test: Cytotoxicity against human SK-MEL-28 cells assessed as cell growth at 10 uM; details: read-out: Activity; procedure, shortened: as §1
SF-539 [5] = test: Cytotoxicity against human SF539 cells assessed as cell growth at 1 uM after 48 hrs by sulforhodamine B assay; details: SF-539, 48 h, read-out: Activity
SNB-75 = test: Growth inhibition of human SNB75 cells after 48 hrs by sulforhodamine B assay; details: SNB-75, 48 h; for CC50: read-out: LC50 (the source's name)
Procedure, shortened: (§2)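 NCI 60-cell screen, five-dose mode. Cells grown in RPMI 1640 with 5% FBS and 2 mM L-glutamine and plated at 5000-40,000 cells/well according to doubling time. After 24 h preincubation, a Tz plate was TCA-fixed. Five concentrations (10-fold or 1/2 log dilutions) were applied for 48 h at 37 °C. SRB staining read at 515 nm. IC50 taken from [(Ti-Tz)/(C-Tz)]×100 = 50.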

SF-268 = test: Cytotoxicity against human SF268 cells assessed as cell growth at 100 nM after 48 hrs by sulforhodamine B assay; details: SF-268, 48 h, read-out: Activity
SF-539 [6] = test: Cytotoxicity against human SF539 cells assessed as cell growth at 100 nM after 48 hrs by sulforhodamine B assay; details: SF-539, 48 h, read-out: Activity
SK-MEL-2 [7] = test: Cytotoxicity against human SK-MEL-2 cells assessed as cell growth at 100 nM after 48 hrs by sulforhodamine B assay; details: SK-MEL-2, 48 h, read-out: Activity
MDA-MB-468 = test: Cytotoxicity against human MDA-MB-468 cells assessed as cell growth at 1 uM after 48 hrs by sulforhodamine B assay; details: MDA-MB-468, 48 h, read-out: Activity
OVCAR-4 = test: Cytotoxicity against human OVCAR4 cells assessed as cell growth at 0.01 uM after 48 hrs by sulforhodamine B assay; details: OVCAR-4, 48 h, read-out: Activity
HCT-116 = test: Cytotoxicity against human HCT116 cells assessed as cell growth at 10 uM after 48 hrs by sulforhodamine B assay; details: HCT-116, 48 h, read-out: Activity
HCC 2998 = test: Cytotoxicity against human HCC2998 cells assessed as cell growth at 10 uM; details: read-out: Activity
Procedure, shortened: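 Single-dose NCI-60 screen at 10 µM. Cells were grown in RPMI 1640 with 5% FBS and 2 mM L-glutamine, then treated for 48 h at 37 °C. Protein was measured by SRB staining with absorbance at 515 nm. Percentage growth was recorded, and inhibition percentage was calculated as 100 minus growth percentage.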

A498 = test: Cytotoxicity against human A498 cells assessed as cell growth at 10 uM after 48 hrs by sulforhodamine B assay; details: A498, 48 h, read-out: Activity
Procedure, shortened: (§3)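 NCI-60 five-dose screen. Cells were grown in RPMI 1640 with 5% FBS and 2 mM L-glutamine, plated at 5000–40,000 cells/well and preincubated for 24 h. Time-zero plates were TCA-fixed. DMSO-solubilized drug was added at five concentrations (10-fold or ½-log serial dilutions) for 48 h at 37 °C, 5% CO2. Cells were TCA-fixed, stained with 0.4% SRB and read at 515 nm. Percent growth used time-zero, control and test absorbances.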

SN12C [8] = test: Cytotoxicity against human SN12C cells assessed as cell growth at 0.01 uM after 48 hrs by sulforhodamine B assay; details: read-out: Activity
SK-MEL-2 [9] = test: Cytotoxicity against human SK-MEL-2 cells assessed as cell growth at 1 uM after 48 hrs by sulforhodamine B assay; details: SK-MEL-2, 48 h, read-out: Activity
HOP-92 = test: Cytotoxicity against human HOP92 cells assessed as cell growth at 100 nM after 48 hrs by sulforhodamine B assay; details: HOP-92, 48 h, read-out: Activity
NCI/ADR-RES [10] = test: Cytotoxicity against human NCI/ADR-RES cells assessed as cell growth at 0.01 uM after 48 hrs by sulforhodamine B assay; details: read-out: Activity
A549 = test: Cytotoxicity against human A549 cells assessed as cell growth at 0.001 uM after 48 hrs by sulforhodamine B assay; details: A549, 48 h, read-out: Activity; procedure, shortened: as §3
ACHN = test: Growth inhibition of human ACHN cells after 48 hrs by sulforhodamine B assay
Procedure, shortened: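 NCI five-dose SRB assay in RPMI 1640 with 5% FBS and 2 mM L-glutamine. Cells were preincubated 24 h, then exposed 48 h at 37 °C to five concentrations (10-fold or half-log serial dilutions from DMSO stocks). TCA fixation, SRB staining, and absorbance at 515 nm followed. IC50 was taken where [(Ti−Tz)/(C−Tz)]×100 = 50, with Tz as time-zero cell density.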

PC-3 = test: Cytotoxicity against human PC3 cells assessed as cell growth at 10 uM; details: read-out: Activity; procedure, shortened: as §1
NCI/ADR-RES [11] = test: Cytotoxicity against human NCI/ADR-RES cells assessed as cell growth at 100 nM after 48 hrs by sulforhodamine B assay; details: read-out: Activity
KM12 = test: Cytotoxicity against human KM12 cells assessed as cell growth at 1 uM after 48 hrs by sulforhodamine B assay; details: KM12, 48 h, read-out: Activity
UO-31 [12] = test: Growth inhibition of human UO31 cells after 48 hrs by sulforhodamine B assay; details: UO-31, 48 h; for CC50: read-out: LC50 (the source's name); procedure, shortened: as §2
SF-539 [13] = test: Cytotoxicity against human SF539 cells assessed as cell growth at 10 uM after 48 hrs by sulforhodamine B assay; details: SF-539, 48 h, read-out: Activity

Compound | growth at 0.01 µM (UO-31 [1]) | growth at 10 µM (SN12C [2]) | growth at 1 µM (SN12C [3]) | growth at 0.1 µM (NCI-H522) | growth at 0.01 µM (SK-MEL-2 [4]) | growth at 10 µM (NCI-H23) | growth at 0.01 µM (UACC-62) | growth at 10 µM (SK-MEL-28) | growth at 1 µM (SF-539 [5]) | GI50 (SNB-75) | TGI (SNB-75) | CC50 (SNB-75) | growth at 0.1 µM (SF-268) | growth at 0.1 µM (SF-539 [6]) | growth at 0.1 µM (SK-MEL-2 [7]) | growth at 1 µM (MDA-MB-468) | growth at 0.01 µM (OVCAR-4) | growth at 10 µM (HCT-116) | growth at 10 µM (HCC 2998) | growth at 10 µM (A498) | further results
Cc1cc(O)cc(-c2nn(CC#N)cc2-c2ccnc(-c3ccc(Oc4ccccc4)cc3)c2)c1 | 85% | 60.2% | -57% | 87% | 99% | -75% | 84% | 63.3% | 13% | 3.82 µM | 17.1 µM | 42 µM | 91% | 92% | 101% | -62% | 112% | -97% | 28.2% | -92% | growth at 0.01 µM (SN12C [8]): 88%; growth at 1 µM (SK-MEL-2 [9]): 6%; growth at 0.1 µM (HOP-92): 70%; growth at 0.01 µM (NCI/ADR-RES [10]): 96%; growth at 0.001 µM (A549): 96%; GI50 (ACHN): 2.84 µM; LC50 (concentration giving 50% net cell kill) (ACHN): 33.8 µM; TGI (ACHN): 9.14 µM; growth at 10 µM (PC-3): 66.4%; growth at 0.1 µM (NCI/ADR-RES [11]): 95%; growth at 1 µM (KM12): -39%; GI50 (UO-31 [12]): 2.18 µM; TGI (UO-31 [12]): 6.54 µM; CC50 (UO-31 [12]): 31.7 µM; growth at 10 µM (SF-539 [13]): -85%
COc1cc(C)cc(-c2nn(CC#N)cc2-c2ccc(-c3cccc(C(C)=O)c3)nc2)c1 | 86% | 40.2% | 39% | 68% | 89% | -1% | 90% | 44.7% | -39% | 1.96 µM | 6.24 µM | > 100 µM | 91% | 78% | 88% | -42% | 97% | -53% | 28.6% | -55% | growth at 0.01 µM (SN12C [8]): 88%; growth at 1 µM (SK-MEL-2 [9]): 22%; growth at 0.1 µM (HOP-92): 89%; growth at 0.01 µM (NCI/ADR-RES [10]): 91%; growth at 0.001 µM (A549): 97%; GI50 (ACHN): 4.19 µM; LC50 (concentration giving 50% net cell kill) (ACHN): > 100 µM; TGI (ACHN): > 100 µM; growth at 10 µM (PC-3): 31.5%; growth at 0.1 µM (NCI/ADR-RES [11]): 59%; growth at 1 µM (KM12): 4%; GI50 (UO-31 [12]): 3.18 µM; TGI (UO-31 [12]): 58.2 µM; CC50 (UO-31 [12]): > 100 µM; growth at 10 µM (SF-539 [13]): -48%
Cc1cc(O)cc(-c2nn(CC#N)cc2-c2ccnc(-c3ccc(N(C)C)cc3)c2)c1 | 84% | 51.2% | 26% | 75% | 108% | -37% | 96% | 38.1% | -34% | 1.86 µM | 5.94 µM | > 100 µM | 90% | 91% | 112% | -50% | 108% | -81% | 53.5% | -33% | growth at 0.01 µM (SN12C [8]): 90%; growth at 1 µM (SK-MEL-2 [9]): 11%; growth at 0.1 µM (HOP-92): 73%; growth at 0.01 µM (NCI/ADR-RES [10]): 96%; growth at 0.001 µM (A549): 104%; GI50 (ACHN): 3.73 µM; LC50 (concentration giving 50% net cell kill) (ACHN): > 100 µM; TGI (ACHN): 23.7 µM; growth at 10 µM (PC-3): 40.4%; growth at 0.1 µM (NCI/ADR-RES [11]): 91%; growth at 1 µM (KM12): -9%; GI50 (UO-31 [12]): 3.23 µM; TGI (UO-31 [12]): 32.5 µM; CC50 (UO-31 [12]): > 100 µM; growth at 10 µM (SF-539 [13]): -71%
